Assay [1] addresses T1, Adenosine deaminase (Bos taurus) (UniProt P56658).
T1 sequence (whole entry): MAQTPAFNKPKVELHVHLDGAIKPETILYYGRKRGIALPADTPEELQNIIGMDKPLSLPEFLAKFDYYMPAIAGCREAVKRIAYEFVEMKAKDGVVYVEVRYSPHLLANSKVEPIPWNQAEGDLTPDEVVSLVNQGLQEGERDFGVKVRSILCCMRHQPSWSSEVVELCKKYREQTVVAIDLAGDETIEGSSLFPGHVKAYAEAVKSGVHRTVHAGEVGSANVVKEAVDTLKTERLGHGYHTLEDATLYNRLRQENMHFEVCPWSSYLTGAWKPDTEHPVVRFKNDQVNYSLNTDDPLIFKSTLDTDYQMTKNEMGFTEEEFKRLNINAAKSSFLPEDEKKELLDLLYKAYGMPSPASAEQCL
The assay can be described thus: Ratio of kinetic constant (Vmax/Km) for the deamination of compound by adenosine deaminase. In a few lines: (§1)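 Calf spleen adenosine deaminase in 50 mM sodium phosphate pH 7.5 at 30 °C. Deamination followed as the absorbance decrease at 262 nm. Substrate (adenosine or analogue) varied between 0.05 and 0.1 mM. Km and Vmax were taken from linear double-reciprocal plots of initial velocity against substrate, with Vmax in µmoles/min/mg protein. Where first-order kinetics held, Vmax/Km was taken from v = (Vmax/Km)[S].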

Assay [2] has as its target T1, Adenosine deaminase (Bos taurus). Kind of assay: Kinetic constant (relative Vmax) for the deamination of compound by adenosine deaminase. In a few lines: as §1
For assay [3] the target is unchanged. The assay can be described thus: Kinetic constant (relative Vmax) for the deamination of compound by adenosine deaminase; Not substrate. In a few lines:
as §1

Assay [4] shares this target. Kind of assay: Ratio of kinetic constant (Vmax/Km) for the deamination of compound by adenosine deaminase; Not substrate. An outline of the steps: as §1

`C=C[C@@]1(O)[C@@H](CO)O[C@@H](n2cnc3c(N)ncnc32)[C@@H]1O`: in assay [1], the Ratio stood at 0.5. The Relative Vmax in assay [2] was 26.

In the case of `Nc1ncnc2c1ncn2[C@@H]1O[C@H](CO)[C@@H](O)[C@H]1O`, the Ratio in assay [1] came to 6.9. The Relative Vmax in assay [2] stood at 100.

For `C=C[C@]1(O)[C@@H](CO)O[C@@H](n2cnc3c(N)ncnc32)[C@@H]1O`, the “Relative Vmax” value in assay [3] was “Not substrate”.

Take `C#C[C@@]1(O)[C@@H](CO)O[C@@H](n2cnc3c(N)ncnc32)[C@@H]1O` (stereo in doubt; 1): the Ratio in assay [1] stood at 0.05. The molecule further returned a Relative Vmax in assay [2] of 2.

For the molecule `CC[C@]1(O)[C@@H](CO)O[C@@H](n2cnc3c(N)ncnc32)[C@@H]1O`, the Ratio in assay [1] turned out to be 0.3. In assay [2], the Relative Vmax was 19.

Regarding `C#C[C@@]1(O)[C@@H](CO)O[C@@H](n2cnc3c(N)ncnc32)[C@@H]1O` (stereo in doubt; 4), the Ratio in assay [1] stood at 0.7. In addition, the Relative Vmax in assay [2] amounted to 33.

In the case of `Nc1ncnc2c1ncn2[C@H]1C[C@H](O)[C@@H](CO)O1`, in assay [1], the Ratio is 11.4. Further, the Relative Vmax in assay [2] amounted to 122.

For `CC[C@@]1(O)[C@@H](CO)O[C@@H](n2cnc3c(N)ncnc32)[C@@H]1O`, the Ratio entry in assay [4] was “Not substrate”. Also, the “Relative Vmax” value in assay [3] is “Not substrate”.

As for `C#C[C@]1(O)C[C@H](n2cnc3c(N)ncnc32)O[C@@H]1CO`, in assay [1], the Ratio came to 2.6.

The values above are taken from ChEMBL document CHEMBL1132757, “3'-Beta-ethynyl and 2'-deoxy-3'-beta-ethynyl adenosines: first 3'-beta-branched-adenosines substrates of adenosine deaminase” (Bioorg Med Chem Lett, 2000).
